Reference: ChEMBL document CHEMBL2203029, “Discovery and Structural Modification of 1-Phenyl-3-(1-phenylethyl)urea Derivatives as Inhibitors of Complement” (ACS Med Chem Lett, 2012)
In brackets after ≈: the same amount, converted by molar mass. Activity calls are given as the source filed them. No cut-off for these calls is given here.

Columns and labels:
[1] = (§1) Inhibition of complement system in human fetal serum assessed as inhibition of hemolysis incubated for 1 hr by spectrophotometric analysis
Homo sapiens [2] = species on record: Homo sapiens; assay: Inhibition of complement system in human fetal serum assessed as inhibition of hemolysis at 100 ug/mL incubated for 1 hr by spectrophotometric analysis
Homo sapiens [3] = species on record: Homo sapiens; assay: as §1
[4] = Inhibition of lectin pathway in human serum assessed as inhibition of C3 activation incubated for 1 hr by ELISA; format: cell-free
Procedure, shortened: (§2)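 Normal human serum was added to coated plates and incubated with a range of inhibitor concentrations. The coating set the pathway: IgM for the classical pathway, mannan for the lectin pathway, and zymosan for the alternative pathway. C3, C4 and C9 deposition were then measured on the plates.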

[5] = Inhibition of alternative complement system in human serum assessed as inhibition of C9 deposition incubated for 1 hr by ELISA; format: cell-free; procedure, shortened: as §2
[6] = Inhibition of lectin pathway in human serum assessed as inhibition of C4 activation incubated for 1 hr by ELISA; format: cell-free; procedure, shortened: as §2
Homo sapiens [7] = species on record: Homo sapiens; assay: Inhibition of classical complement system in human serum assessed as inhibition of C4 activation incubated for 1 hr by ELISA; format: cell-free; procedure, shortened: as §2
Homo sapiens [8] = species on record: Homo sapiens; assay: Inhibition of alternative complement system in human serum assessed as inhibition of C4 activation incubated for 1 hr by ELISA; format: cell-free; procedure, shortened: as §2
[9] = Inhibition of lectin pathway in human serum assessed as inhibition of C9 deposition at 10 ug/mL incubated for 1 hr by ELISA; format: cell-free
Homo sapiens [10] = species on record: Homo sapiens; assay: Inhibition of classical complement system in human serum assessed as inhibition of C9 deposition at 10 ug/mL incubated for 1 hr by ELISA; format: cell-free
[11] = Inhibition of lectin pathway in human serum assessed as inhibition of C9 deposition incubated for 1 hr by ELISA; format: cell-free; procedure, shortened: as §2
[12] = Inhibition of classical complement system in human serum assessed as inhibition of C9 deposition incubated for 1 hr by ELISA; format: cell-free; procedure, shortened: as §2
Homo sapiens [13] = species on record: Homo sapiens; assay: Inhibition of alternative complement system in human serum assessed as inhibition of C3 activation incubated for 1 hr by ELISA; format: cell-free; procedure, shortened: as §2
Homo sapiens [14] = species on record: Homo sapiens; assay: Inhibition of classical complement system in human serum assessed as inhibition of C3 activation incubated for 1 hr by ELISA; format: cell-free; procedure, shortened: as §2
Homo sapiens [15] = species on record: Homo sapiens; assay: Inhibition of alternative complement system in human serum assessed as inhibition of C9 deposition at 10 ug/mL incubated for 1 hr by ELISA; format: cell-free
Homo sapiens [16] = species on record: Homo sapiens; assay: Inhibition of complement system in human fetal serum assessed as inhibition of hemolysis at 10 ug/mL incubated for 1 hr by spectrophotometric analysis

Row | Structure (SMILES) | IC50 [1] [nM] | other results
1 | COc1ccc(NC(=O)N[C@@H](C)c2ccccc2)cc1OCC1CCCN(C)C1 (some centres not stated) | 3200 | 
2 | COc1ccc(NC(=O)N[C@@H](C)c2ccc(O)cc2)cc1OCCCC(C)C | 139 | 
3 | CCC#CCOc1cc(NC(=O)N[C@@H](C)c2ccccc2)ccc1OC | 244 | 
4 | C[C@H](NC(=O)Nc1ccc(Cl)cc1)c1ccccc1 |  | inhibition (Homo sapiens [2]): inactive
5 | COc1ccc(NC(=O)N[C@@H](C)c2ccc(C(=O)O)cc2)cc1OCCCC(C)C | 761 | 
6 | CCCCOc1cc(NC(=O)N2CCCC2c2ccccc2)ccc1OC (configuration not stated) | 105 | 
7 | CCCCCCCOc1cc(NC(=O)N[C@@H](C)c2ccccc2)ccc1OC | 780 | 
8 | COc1ccc(N(C)C(=O)N[C@@H](C)c2ccccc2)cc1OCCCC(C)C | 540 | 
9 | COc1ccc(NC(=O)NCc2cccc(-c3ccccc3)c2)cc1OC |  | inhibition (Homo sapiens [2]): inactive
10 | C#CCOc1cc(NC(=O)N[C@@H](C)c2ccccc2)ccc1OC | 8300 | 
11 | COc1ccc(NC(=O)N[C@@H](C)c2ccc(F)cc2)cc1OCCCC(C)C | 402 | 
12 | CCCCCCOc1cc(NC(=O)N[C@@H](C)c2ccccc2)ccc1OC | 17 | 
13 | N=C(N)c1cc2ccc(OC(=O)c3cccs3)cc2s1 | 10 | 
14 | CCCCCCCCOc1cc(NC(=O)N[C@@H](C)c2ccccc2)ccc1OC | 1290 | 
15 | COc1ccc(NC(=O)N[C@@H](C)c2ccc(Br)cc2)cc1OCCCC(C)C | 3390 | 
16 | CCCCOc1cc(NC(=O)N[C@@H](C)c2ccccc2)ccc1OC | 33 | 
17 | CCCOc1cc(NC(=O)N[C@@H](C)c2ccccc2)ccc1OC | 353 | 
18 | CCCCOc1cc(NC(=O)NC(CC)c2ccccc2)ccc1OC (configuration not stated) | 420 | 
19 | COc1ccc(NC(=O)N[C@@H](C)c2cccc(Br)c2)cc1OCCCC(C)C | 1320 | 
20 | C=CCOc1ccc(NC(=O)N[C@@H](C)c2ccccc2)cc1OC |  | inhibition (Homo sapiens [2]): inactive
21 | COc1ccc(NC(=O)N[C@@H](C)c2ccccc2)cc1OC(C)C | 10600 | 
22 | COc1ccc(NC(=O)N[C@@H](C)c2ccccc2)cc1OC | 50000 | 
23 | COc1ccc(NC(=O)N[C@@H](C)c2ccc(C#N)cc2)cc1OCCCC(C)C | 1260 | 
24 | COc1ccc(NC(=O)N[C@@H](C)c2ccc(C)cc2)cc1OCCCC(C)C | 327 | 
25 | CCCCCOc1cc(OC)c(NC(=O)N[C@@H](C)c2ccccc2)c(OC)c1 |  | inhibition (Homo sapiens [3]): inactive

Row | Structure (SMILES) | IC50 [1] [nM] | other results
26 | COc1ccc(NC(=O)N[C@@H](C)c2ccccc2)cc1OCCC(C)C | 630 | 
27 | COc1cccc(NC(=O)N[C@@H](C)c2ccccc2)c1 |  | inhibition (Homo sapiens [2]): inactive
28 | CCCCCCCCCCCCOc1cc(NC(=O)N[C@@H](C)c2ccccc2)ccc1OC |  | inhibition (Homo sapiens [2]): inactive
29 | CCOc1cc(NC(=O)N[C@@H](C)c2ccccc2)ccc1OC | 2860 | 
30 | COC(=O)c1ccc([C@H](C)NC(=O)Nc2ccc(OC)c(OCCCC(C)C)c2)cc1 | 535 | 
31 | CCCCCOc1ccccc1NC(=O)N[C@@H](C)c1ccccc1 |  | inhibition (Homo sapiens [3]): inactive
32 | COc1ccc(NC(=O)N[C@@H](C)c2ccccc2[N+](=O)[O-])cc1OCCCC(C)C | 368 | 
33 | COc1ccc(NC(=O)N[C@@H](C)c2ccccc2)cc1OCCN1CCCCC1 | 35500 | 
34 | CCCCCOc1ccc(OC)cc1NC(=O)N[C@@H](C)c1ccccc1 |  | inhibition (Homo sapiens [3]): inactive
35 | COc1ccc(NC(=O)N(C)[C@@H](C)c2ccccc2)cc1OCCCC(C)C | 19 | 
36 | COCCOc1cc(NC(=O)N[C@@H](C)c2ccccc2)ccc1OC | 2000 | 
37 | CCCCOc1cc(NC(=O)NC2CCc3ccccc32)ccc1OC (configuration not stated) |  | inhibition (Homo sapiens [3]): inactive
38 | COc1ccc(NC(=O)N(CCO)[C@@H](C)c2ccccc2)cc1OCCCC(C)C | 323 | 
39 | COc1ccc(NC(=O)N[C@@H](C)c2ccccc2)cc1OCC(C)C | 870 | 
40 | COc1ccc(NC(=O)N[C@@H](C)c2ccccc2)cc1OCc1ccccc1 |  | inhibition (Homo sapiens [2]): 32.7%
41 | CCCCCCCCCCOc1cc(NC(=O)N[C@@H](C)c2ccccc2)ccc1OC |  | inhibition (Homo sapiens [2]): inactive
42 | COc1ccc(NC(=O)N(CCCO)[C@@H](C)c2ccccc2)cc1OCCCC(C)C | 223 | 
43 | CCCCCOc1cc(OC)ccc1NC(=O)N[C@@H](C)c1ccccc1 |  | inhibition (Homo sapiens [3]): inactive
44 | CCCCCOc1cc(NC(=O)N[C@@H](C)c2ccccc2)cc(OC)c1 | 270 | 
45 | COc1cc(NC(=O)N[C@@H](C)c2ccccc2)ccc1OCc1ccccc1 |  | inhibition (Homo sapiens [2]): inactive
46 | COc1ccc(NC(=O)N[C@H](C)c2ccccc2)cc1OC |  | inhibition (Homo sapiens [2]): 16.9%
47 | COc1ccc(NC(=O)N(CC(O)CO)[C@@H](C)c2ccccc2)cc1OCCCC(C)C (some centres not stated) | 368 | 
48 | COc1cc(NC(=O)N[C@@H](C)c2ccccc2)ccc1O |  | inhibition (Homo sapiens [2]): 14.6%
49 | CCOC(=O)COc1ccc(NC(=O)N[C@@H](C)c2ccccc2)cc1OC |  | inhibition (Homo sapiens [2]): inactive
50 | COc1ccc(NC(=O)N[C@@H](C)c2ccccc2)cc1OCC1CCCCC1 | 468 | 

Row | Structure (SMILES) | IC50 [1] [nM] | other results
51 | CCCCCOc1cccc(NC(=O)N[C@@H](C)c2ccccc2)c1 | 3200 | 
52 | COc1ccc(NC(=O)N[C@@H](C)c2ccccc2)cc1OCCN1CCCC1 |  | inhibition (Homo sapiens [2]): inactive
53 | COc1ccc(NC(=O)N[C@@H](C)c2ccccc2)cc1OCCCC(C)C | 13 | inhibition [4]: inactive; IC50 [5]: 3.59 µg/mL (≈ 9.69 µM); inhibition [6]: inactive; inhibition (Homo sapiens [7]): inactive; inhibition (Homo sapiens [8]): inactive; inhibition [9]: 90%; inhibition (Homo sapiens [10]): 90%; IC50 [11]: 4.46 µg/mL (≈ 12 µM); IC50 [12]: 3.68 µg/mL (≈ 9.93 µM); inhibition (Homo sapiens [13]): inactive; inhibition (Homo sapiens [14]): inactive; inhibition (Homo sapiens [15]): 90%
54 | COc1ccc(NC(=O)N(CCCN)[C@@H](C)c2ccccc2)cc1OCCCC(C)C | 7160 | 
55 | C[C@H](NC(=O)Nc1cccnc1)c1ccccc1 |  | inhibition (Homo sapiens [2]): inactive
56 | COc1ccc(N(C)C(=O)N(C)[C@@H](C)c2ccccc2)cc1OCCCC(C)C |  | inhibition (Homo sapiens [2]): inactive
57 | COc1ccc(NC(=O)N[C@@H](C)c2cccc(O)c2)cc1OCCCC(C)C | 77 | 
58 | COc1ccc(NC(=O)NCc2cccc3ccccc23)cc1OC |  | inhibition (Homo sapiens [2]): inactive
59 | C=C(C)COc1cc(NC(=O)N[C@@H](C)c2ccccc2)ccc1OC | 7900 | 
60 | CCOC(=O)COc1cc(NC(=O)N[C@@H](C)c2ccccc2)ccc1OC | 6200 | 
61 | COc1ccc(N(CCCO)C(=O)N[C@@H](C)c2ccccc2)cc1OCCCC(C)C | 1580 | 
62 | C[C@H](NC(=O)Nc1ccccc1)c1ccccc1 |  | inhibition (Homo sapiens [2]): inactive
63 | CC#CCOc1cc(NC(=O)N[C@@H](C)c2ccccc2)ccc1OC | 1590 | 
64 | CCCCOc1cc(NC(=O)NCCC(C)c2ccccc2)ccc1OC (configuration not stated) |  | inhibition (Homo sapiens [3]): inactive
65 | COc1ccc(NC(=O)N(C)Cc2ccccc2)cc1OC |  | inhibition (Homo sapiens [2]): 43.8%
66 | CCCCOc1cc(NC(=O)N2CCCCC2c2ccccc2)ccc1OC (configuration not stated) |  | inhibition (Homo sapiens [3]): inactive
67 | COc1ccc(NC(=O)N[C@@H](C)c2ccc([N+](=O)[O-])cc2)cc1OCCCC(C)C | 1690 | 
68 | C=CCOc1cc(NC(=O)N[C@@H](C)c2ccccc2)ccc1OC | 1750 | 
69 | COc1ccc(NC(=O)N[C@@H](C)c2ccc(C(F)(F)F)cc2)cc1OCCCC(C)C |  | inhibition (Homo sapiens [16]): inactive
70 | CCCCOc1cc(NC(=O)NCC(C)c2ccccc2)ccc1OC (configuration not stated) |  | inhibition (Homo sapiens [3]): inactive
71 | CCOc1ccc(NC(=O)N[C@@H](C)c2ccccc2)cc1OC |  | inhibition (Homo sapiens [2]): inactive
72 | CCCCCOc1cc(NC(=O)N[C@@H](C)c2ccccc2)ccc1OC | 19 | 
73 | COc1ccc(NC(=O)N[C@@H](C)c2ccccc2)cc1 |  | inhibition (Homo sapiens [2]): inactive
74 | COc1cc(NC(=O)N[C@@H](C)c2ccccc2)ccc1OCCNC(=O)OC(C)(C)C |  | inhibition (Homo sapiens [2]): inactive
75 | COc1ccc(NC(=O)N[C@@H](C)c2ccccc2)cc1O |  | inhibition (Homo sapiens [2]): 35.3%
